Screens: PubChem BioAssay, Johns Hopkins Ion Channel Center
KCNK9 inh: human KCNK9 channel inhibition; Q9NPC2; HEK293 KCNK9, FluxOR thallium flux fluorescence; stronger effect = lower value; B-score at 10 µM; hit rate 1.2% among 310,000;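 active = ratio B-score over 3 SD below the library mean, with starting fluorescence within 5 SD of its mean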;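 note: negative B-score means less thallium flux so channel inhibition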
KCNQ1 pot: potentiators or activators of human KCNQ1 potassium channel; P51787; CHO-K1 KCNQ1, thallium flux FluxOR fluorescence; stronger effect = higher value; B-score at 10 µM; hit rate 0.35% among 310,000; AID 2648;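 active = fluorescence ratio B-score, a plate-corrected score, at least three library SD, with initial intensity B-score within 5 SD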
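System: Stable KCNQ1 CHO-K1 line | Incubation: 90 min dye loading and 20 min compound exposure, both at room temperature | Measure: Ratio B score | Medium: Assay buffer for compound exposure, DMSO matched across wells | Compound dosing: Single-concentration screen | Probe or stimulus: K+/Tl+ depolarizing stimulus | Measured by: Kinetic FluxOR fluorescence, 10 s baseline plus 110 s post-stimulus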
KCNK3 inh: human KCNK3 channel inhibition, primary screen; hit rate 0.84% among 340,000; CHO-KCNK3 thallium flux, FluxOR fluorescence; stronger effect = lower value; B-score at 10 µM; O14649;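 active = B-score under library mean minus 4 SD, starting fluorescence ratio at most library mean plus 5 SD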;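 note: more negative B-score means stronger inhibition of thallium flux through KCNK3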
KCNQ1 inh: human KCNQ1 channel inhibition; P51787; CHO-K1 KCNQ1, FluxOR thallium flux fluorescence; stronger effect = higher value; B-score at 10 µM; hit rate 1.3% among 310,000;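 active = compounds whose thallium flux B-score, printed positive for inhibition, exceeds three library SD while starting fluorescence stays within three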;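 note: channel opened by potassium depolarization with thallium stimulus after 20 min compound exposure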
Kir21 block: Kir2.1 (mouse) channel inhibition | HEK293-Kir2.1, FluxOR thallium flux fluorescence; stronger effect = lower value | hit rate 0.85% among 310,000 | P35561 | AID 1672 | B-score at 10 µM;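 active = fluorescence ratio B-score at or below minus 3 SD of library scores, with starting-brightness B-score within 2 SD, cut at about -4.2 in these data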;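 note: channel flux triggered by added potassium and thallium sulfate stimulus; B-score of peak minus minimum fluorescence over baseline after thallium stimulus; more negative B-score means stronger Kir2.1 block with less thallium influx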
hERG rescue: compounds protecting human hERG from proarrhythmic drug block; Q12809; CHO-hERG, FluxOR thallium flux, dofetilide IC70 present; activation (rescue from dofetilide block), less the hit threshold, % at 10 µM; hit rate 0.51% among 310,000; AID 1511;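 active = activation above the mean of controls blocked by dofetilide plus 5 SD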;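 note: thallium influx through hERG after potassium depolarization seen as dye fluorescence rise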
Target sequence (Q12809 whole entry, looked up): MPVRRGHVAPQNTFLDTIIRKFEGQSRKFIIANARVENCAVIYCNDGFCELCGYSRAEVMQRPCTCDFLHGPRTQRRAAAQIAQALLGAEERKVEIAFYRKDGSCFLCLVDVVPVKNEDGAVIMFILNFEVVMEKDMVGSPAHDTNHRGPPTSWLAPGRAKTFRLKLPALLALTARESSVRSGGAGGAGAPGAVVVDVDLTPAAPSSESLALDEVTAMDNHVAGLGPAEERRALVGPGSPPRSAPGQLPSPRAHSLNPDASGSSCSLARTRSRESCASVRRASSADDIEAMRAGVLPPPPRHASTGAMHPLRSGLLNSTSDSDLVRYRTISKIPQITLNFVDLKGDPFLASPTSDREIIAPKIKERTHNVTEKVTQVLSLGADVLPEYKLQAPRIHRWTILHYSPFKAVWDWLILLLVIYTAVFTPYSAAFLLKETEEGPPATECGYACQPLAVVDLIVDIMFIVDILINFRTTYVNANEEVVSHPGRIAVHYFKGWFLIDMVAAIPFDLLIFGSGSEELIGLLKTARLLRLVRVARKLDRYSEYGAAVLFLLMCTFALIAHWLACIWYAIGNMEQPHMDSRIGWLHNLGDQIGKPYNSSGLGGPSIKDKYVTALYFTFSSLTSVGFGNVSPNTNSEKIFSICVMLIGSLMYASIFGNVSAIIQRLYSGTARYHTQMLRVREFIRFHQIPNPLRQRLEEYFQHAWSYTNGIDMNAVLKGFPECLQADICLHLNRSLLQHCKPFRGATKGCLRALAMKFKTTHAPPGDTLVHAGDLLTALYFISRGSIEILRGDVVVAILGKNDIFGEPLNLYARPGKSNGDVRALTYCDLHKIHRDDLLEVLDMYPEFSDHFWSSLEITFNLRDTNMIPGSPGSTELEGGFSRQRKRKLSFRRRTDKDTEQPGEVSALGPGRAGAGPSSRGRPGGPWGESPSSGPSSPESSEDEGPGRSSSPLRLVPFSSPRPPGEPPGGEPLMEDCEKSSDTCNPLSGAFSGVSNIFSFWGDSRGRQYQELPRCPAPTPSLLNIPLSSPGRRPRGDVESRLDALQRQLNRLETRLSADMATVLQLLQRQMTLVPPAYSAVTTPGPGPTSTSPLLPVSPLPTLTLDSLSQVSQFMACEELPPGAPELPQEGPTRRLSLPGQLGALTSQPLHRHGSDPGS
Each line names hits and unclear results; the compound was inactive in the other large screens. Sampled rows, rich in hits. Any-hit rate of the full collection: about 3.8%.

CCOC(=O)CC(NC(=O)c1cccs1)c1ccc(OCC)cc1 (centres undefined)	hERG rescue 8.6
CC(C)(C)NCC(O)(c1ccc(Cl)cc1)c1ccc(Cl)cc1	none
Cn1cc(/C=C2\SC(=O)NC2=S)c2ccccc21	hERG rescue 15.9
COc1cc(/C=N/NC(=O)Cn2nc([N+](=O)[O-])cc2C)cc(Br)c1OCc1ccccc1	KCNK3 inh -9.9
Cc1ccc(NC(=O)CCOc2ccccc2C)cc1F	none
O=C(NCCSc1c[nH]c2ccccc12)c1ccco1	none
CCOC(=O)c1c(NC(C)=O)sc2c(OCC(O)CNC(C)(C)C)c(Br)ccc12 (centres undefined)	Kir21 block -6.1
C(#CCN1CCC(Cc2ccccc2)CC1)COCCOCc1ccccc1	Kir21 block -5
COc1cc(NC(=S)N2CCN(c3ccccn3)CC2)c(OC)cc1Cl	none
COCCNC(=O)c1ccc(NC(=O)C2(c3ccccc3)CCCC2)cc1	hERG rescue 7.5
COc1ccc(OCCOCCN2CCN(C)CC2)cc1	none
O=C(O/N=C1\CCS(=O)(=O)c2sccc21)C1CC1	hERG rescue 5.0
Cc1ccc(-c2csc3ncnc(NS(=O)(=O)c4ccc(Cl)cc4)c23)cc1	none
COc1ccc(Cl)cc1NC(=O)CN(C)C(=O)c1ccc(N2CCCCC2)c([N+](=O)[O-])c1	none
CCn1c(=O)c(C(=O)NCCCc2ccccc2)c(O)c2ccccc21	KCNQ1 inh 6
C/C(=N\N(c1ccccc1)c1ccccc1)c1ccc(N)cc1	none
Cc1ccc(S(=O)(=O)N2CCSC2c2ccco2)cc1 (centres undefined)	Kir21 block -4.3
COc1ccc(O[C@@H]2O[C@H](COC(C)=O)[C@@H](OC(C)=O)[C@H](OC(C)=O)[C@H]2NC(C)=O)cc1	none
O=C(O)CCC(=O)OCCN(Cc1ccc(Oc2ccc([N+](=O)[O-])cc2)cc1)C(=O)C(Cl)Cl	none (no result: KCNK9 inh, KCNQ1 pot, KCNQ1 inh, Kir21 block, hERG rescue)
O=C(COc1ccc2c3c(c(=O)oc2c1)CCC3)N[C@@H](Cc1ccccc1)C(=O)O	hERG rescue 5.3
Nc1nc(Nc2ccc(Cl)cc2)nc2ccccc12	Kir21 block -14
COc1ccccc1OCCNC(=O)Cc1ccc(Cl)c(Cl)c1	none
Cn1c(CNC(=O)c2ccccc2F)nnc1SCC(=O)Nc1nncs1	none
O=[N+]([O-])c1ccccc1-c1nc(-c2ccc(Br)o2)no1	none
COc1ccc(CN2CCc3c([nH]c4ccccc34)C2)cc1Br	Kir21 block -4.35
O=C(NCC1CCCO1)c1cc2c([nH]c3ccccc32)c(-c2cccc(Br)c2)n1 (centres undefined)	KCNQ1 inh 11
COc1cccc(C(=O)Oc2ccc(/C=N/NC(=O)c3ccncc3)cc2OC)c1	none
Cc1ccccc1NC(=O)CCN1CCCCCC1	hERG rescue 4.8
Cc1ccc(C(=O)NNC(=O)c2cccc(Br)c2)cc1	hERG rescue 11
O=C(CSc1nc2ccccc2n1Cc1ccc(Cl)cc1)N/N=C/c1ccc(C(=O)O)cc1	KCNK9 inh -6.8
CN(C)c1ccc(/C=C/c2ccc3ccccc3[n+]2C)cc1	KCNQ1 inh 9, Kir21 block -14
CCc1c(C)sc(NC(=O)CN2CCN(C(=O)c3ccco3)CC2)c1C(=O)OC	KCNQ1 pot 22
COc1cc(CNCCc2ccccc2)ccc1OCc1ccc(Cl)nc1	Kir21 block -6.4
Cc1c(Cl)c([N+](=O)[O-])nn1CC(=O)NCc1cccs1	hERG rescue 4.8
CSC(=NC#N)N1CCN(C(=NC#N)SC)CC1	none
O=C(O)/C(=C\c1ccc(-c2ccccc2[N+](=O)[O-])o1)c1ccccc1	none
COc1ccc(S(=O)(=O)NCC2(N3CCOCC3)CCCCC2)cc1OC	none (no result: KCNK9 inh, KCNQ1 pot, KCNQ1 inh, Kir21 block, hERG rescue)
O=c1c(-c2ccc(Cl)cc2)[n+]([O-])c2ccccc2n1O	KCNQ1 pot 32, hERG rescue 40.2
N=c1c2c(-c3ccccc3)c(-c3ccccc3)n(Cc3ccco3)c2ncn1CCCO	Kir21 block -5.47
O=S(=O)(c1ccc(F)cc1)c1snnc1-c1ccccc1	Kir21 block -15
CCN(CC)c1ccc2cc(S(=O)(=O)c3ccc(C)cc3)c(=O)oc2c1	none
COC(=O)c1ccc(CN(c2ccc(C(=O)O)c(O)c2)S(=O)(=O)c2ccc(Cl)c([N+](=O)[O-])c2)cc1	KCNQ1 inh 7
CC(=O)c1cn(CCOc2ccccc2C)c2ccccc12	none
COCCCNCCCOc1ccc(C(C)(C)c2ccccc2)cc1	Kir21 block -8.2
CC(C)CC(=O)/C(=C\c1ccc(Cl)cc1Cl)n1cncn1	Kir21 block -8.18
O=C(Nc1cccc(C(F)(F)F)c1)C(Sc1ncnc2ccccc12)c1ccccc1 (centres undefined)	none
c1ccc(C(c2ccccc2)N2CCN(c3nc4ccccc4n4cnnc34)CC2)cc1	KCNQ1 inh 6 (no result: KCNK3 inh)
O=c1oc2cc(Oc3ccc(C(F)(F)F)cc3[N+](=O)[O-])ccc2c2c1CCC2	none
Cc1c(Cl)cccc1NC(=O)CCNC(=O)N1CC(=O)Nc2ccccc21	none
COc1ccc(CN(C)Cc2nc(Cc3cccc(F)c3)no2)c2cccnc12	none
CC(C)C[C@H](NC(=O)c1nc[nH]c1C(=O)NCC(=O)OC(C)(C)C)C(=O)OCc1ccccc1	none
CC(C)C(C)NC(=O)COc1ccc(OCc2ccccc2)cc1 (centres undefined)	none
Cc1ccc(CNCCCSc2nc(C)cc(C)n2)cc1	Kir21 block -4.91
COc1ccc(NC(=O)CSc2c3c(nc4ccccc24)CCCC3)c(OC)c1	Kir21 block -4.66
CCCCn1nnc(NC(=O)Cc2ccc(Cl)cc2)n1	hERG rescue 6.0
Nc1ncnc2c1ncn2[C@@H]1O[C@H](CNS(=O)(=O)c2cc(S(=O)(=O)c3ccccc3)cs2)[C@@H](O)[C@H]1O	none (no result: KCNK9 inh, KCNQ1 pot, KCNQ1 inh, Kir21 block, hERG rescue)
COc1ccc2cc(C(C)=O)c(=O)oc2c1	none
